Measured values as given in ChEMBL document CHEMBL4619818, “Mining Public Domain Data to Develop Selective DYRK1A Inhibitors” (ACS Med Chem Lett, 2020).
In brackets after ≈: the same amount, converted by molar mass. Values belong to the compound of their own block, whether it stands above or below them.

Key:
[1] = molecular target: T1, Dual specificity tyrosine-phosphorylation-regulated kinase 1A (Homo sapiens, UniProt Q13627); assay: Inhibition of recombinant human N-terminal Hex-tagged DYRK1A (127 to 485 residues) expressed in Escherichia coli BL21 (DE3) incubated for 1.5 hrs by TR-FRET assay
[2] = molecular target: T1, Dual specificity tyrosine-phosphorylation-regulated kinase 1A; assay: Inhibition of recombinant human DYRK1A (129 to 509 residues) expressed in mammalian expression system at 1 uM by DiscoverX competition binding assay relative to control
How it was run: (§1)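 Competition binding assay with test compound at 1 µM inhibitor concentration. Result expressed as percent inhibition, single determination (n=1). The kinome-wide panel also gave a selectivity score, S-Score(40).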

[3] = molecular target: Dual specificity tyrosine-phosphorylation-regulated kinase 1B (Homo sapiens) (UniProt Q9Y463); assay: Inhibition of recombinant human full length DYRK1B (1 to 629 residues) expressed in bacterial expression system at 1 uM by DiscoverX competition binding assay relative to control; how it was run: as §1
Chain of Dual specificity tyrosine-phosphorylation-regulated kinase 1B (Homo sapiens) (Q9Y463 whole entry, looked up, the tested form may be a part): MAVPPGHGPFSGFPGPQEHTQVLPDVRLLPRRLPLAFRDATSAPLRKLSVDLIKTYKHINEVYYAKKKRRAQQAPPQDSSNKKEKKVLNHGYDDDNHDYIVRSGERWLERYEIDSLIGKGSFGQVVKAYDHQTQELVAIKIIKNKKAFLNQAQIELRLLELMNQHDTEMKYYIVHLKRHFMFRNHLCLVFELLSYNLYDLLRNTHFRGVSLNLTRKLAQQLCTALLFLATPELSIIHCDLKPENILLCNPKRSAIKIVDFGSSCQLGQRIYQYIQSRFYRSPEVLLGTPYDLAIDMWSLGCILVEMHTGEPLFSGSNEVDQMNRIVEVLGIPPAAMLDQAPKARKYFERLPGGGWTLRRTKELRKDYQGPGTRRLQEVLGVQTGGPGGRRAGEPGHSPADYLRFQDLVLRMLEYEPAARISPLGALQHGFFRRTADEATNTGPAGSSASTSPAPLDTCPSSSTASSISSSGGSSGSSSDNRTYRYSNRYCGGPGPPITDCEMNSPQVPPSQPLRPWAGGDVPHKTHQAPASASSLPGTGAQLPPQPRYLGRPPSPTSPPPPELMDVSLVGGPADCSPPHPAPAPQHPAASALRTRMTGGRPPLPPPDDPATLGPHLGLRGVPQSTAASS

[4] = molecular target: T2, Dual specificity tyrosine-phosphorylation-regulated kinase 2 (Homo sapiens) (UniProt Q92630); assay: Inhibition of recombinant human full length DYRK2 (1 to 528 residues) expressed in mammalian expression system at 1 uM by DiscoverX competition binding assay relative to control; how it was run: as §1
T2 sequence (whole entry): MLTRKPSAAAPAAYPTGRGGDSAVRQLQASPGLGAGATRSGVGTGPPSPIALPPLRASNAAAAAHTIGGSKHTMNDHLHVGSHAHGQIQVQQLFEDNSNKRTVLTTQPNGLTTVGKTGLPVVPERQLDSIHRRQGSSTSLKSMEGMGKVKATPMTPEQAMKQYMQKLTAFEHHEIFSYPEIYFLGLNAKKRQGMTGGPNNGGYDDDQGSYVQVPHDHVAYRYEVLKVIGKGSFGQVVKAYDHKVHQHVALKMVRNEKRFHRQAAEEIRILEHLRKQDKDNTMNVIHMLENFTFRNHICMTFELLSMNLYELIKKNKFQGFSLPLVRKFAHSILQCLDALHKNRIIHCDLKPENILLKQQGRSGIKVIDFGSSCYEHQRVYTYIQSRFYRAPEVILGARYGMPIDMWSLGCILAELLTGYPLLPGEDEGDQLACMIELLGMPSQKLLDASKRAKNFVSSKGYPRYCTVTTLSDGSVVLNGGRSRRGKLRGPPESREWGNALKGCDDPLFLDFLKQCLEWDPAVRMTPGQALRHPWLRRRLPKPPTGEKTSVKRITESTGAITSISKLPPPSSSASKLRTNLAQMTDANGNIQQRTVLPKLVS

[5] = molecular target: Dual specificity protein kinase CLK1 (Homo sapiens) (UniProt P49759); assay: Inhibition of recombinant human full length CLK1 (1 to 484 residues) expressed in bacterial expression system at 1 uM by DiscoverX competition binding assay relative to control; how it was run: as §1
Chain of Dual specificity protein kinase CLK1 (Homo sapiens) (P49759 whole entry, looked up, the tested form may be a part): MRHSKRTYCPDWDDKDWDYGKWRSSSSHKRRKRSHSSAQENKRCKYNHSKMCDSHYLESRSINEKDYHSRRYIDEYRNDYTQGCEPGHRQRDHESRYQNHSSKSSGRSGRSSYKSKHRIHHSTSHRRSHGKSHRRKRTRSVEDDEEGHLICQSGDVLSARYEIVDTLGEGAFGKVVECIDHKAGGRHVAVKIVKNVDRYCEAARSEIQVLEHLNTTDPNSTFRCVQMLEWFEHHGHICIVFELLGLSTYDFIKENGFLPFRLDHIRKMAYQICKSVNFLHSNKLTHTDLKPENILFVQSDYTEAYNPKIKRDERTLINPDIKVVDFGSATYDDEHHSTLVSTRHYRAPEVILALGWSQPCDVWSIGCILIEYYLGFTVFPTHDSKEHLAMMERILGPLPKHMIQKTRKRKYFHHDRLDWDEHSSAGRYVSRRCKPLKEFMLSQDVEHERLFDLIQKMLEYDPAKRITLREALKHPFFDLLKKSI

[6] = molecular target: Dual specificity protein kinase CLK2 (Homo sapiens) (UniProt P49760); assay: Inhibition of recombinant human partial length CLK2 (144 to 484 residues) expressed in bacterial expression system at 1 uM by DiscoverX competition binding assay relative to control; how it was run: as §1
Chain of Dual specificity protein kinase CLK2 (Homo sapiens) (P49760 whole entry, looked up, the tested form may be a part): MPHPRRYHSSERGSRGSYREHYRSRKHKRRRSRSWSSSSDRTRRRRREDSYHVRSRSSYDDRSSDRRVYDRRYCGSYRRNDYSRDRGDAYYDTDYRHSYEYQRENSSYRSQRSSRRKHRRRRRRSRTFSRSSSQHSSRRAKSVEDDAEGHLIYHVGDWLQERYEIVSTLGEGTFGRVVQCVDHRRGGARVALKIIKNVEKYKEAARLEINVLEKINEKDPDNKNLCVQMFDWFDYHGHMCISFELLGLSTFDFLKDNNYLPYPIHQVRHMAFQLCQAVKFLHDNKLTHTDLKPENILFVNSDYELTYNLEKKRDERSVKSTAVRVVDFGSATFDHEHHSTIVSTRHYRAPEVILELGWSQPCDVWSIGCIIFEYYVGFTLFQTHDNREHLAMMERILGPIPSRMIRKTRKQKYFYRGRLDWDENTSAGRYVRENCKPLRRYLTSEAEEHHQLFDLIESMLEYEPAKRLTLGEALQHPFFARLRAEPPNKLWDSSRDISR

[7] = molecular target: Dual specificity protein kinase CLK3 (Homo sapiens) (UniProt P49761); assay: Inhibition of recombinant human full length CLK3 (1 to 490 residues) expressed in bacterial expression system at 1 uM by DiscoverX competition binding assay relative to control; how it was run: as §1
Chain of Dual specificity protein kinase CLK3 (Homo sapiens) (P49761 whole entry, looked up, the tested form may be a part): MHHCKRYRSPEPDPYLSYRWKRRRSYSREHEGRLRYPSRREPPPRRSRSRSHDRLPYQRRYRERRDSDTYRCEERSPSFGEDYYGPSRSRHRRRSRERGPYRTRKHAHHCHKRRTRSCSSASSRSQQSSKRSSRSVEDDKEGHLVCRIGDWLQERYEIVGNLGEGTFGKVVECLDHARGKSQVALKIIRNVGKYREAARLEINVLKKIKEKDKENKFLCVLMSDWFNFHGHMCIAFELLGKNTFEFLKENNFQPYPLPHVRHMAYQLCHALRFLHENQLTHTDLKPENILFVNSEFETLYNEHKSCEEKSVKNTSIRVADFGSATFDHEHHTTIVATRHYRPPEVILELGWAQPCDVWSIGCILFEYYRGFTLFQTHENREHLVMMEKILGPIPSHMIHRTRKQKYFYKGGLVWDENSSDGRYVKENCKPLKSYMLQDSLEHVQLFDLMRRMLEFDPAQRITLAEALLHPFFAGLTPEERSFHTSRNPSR

[8] = molecular target: Cyclin-dependent kinase 2 (Homo sapiens) (UniProt P24941); assay: Inhibition of recombinant human full length CDK2 (1 to 298 residues) expressed in bacterial expression system at 1 uM by DiscoverX competition binding assay relative to control; how it was run: as §1
[9] = molecular target: Glycogen synthase kinase-3 beta (Homo sapiens) (UniProt P49841); assay: Inhibition of recombinant human full length GSK3beta (1 to 433 residues) expressed in mammalian expression system at 1 uM by DiscoverX competition binding assay relative to control; how it was run: as §1
Chain of Glycogen synthase kinase-3 beta (Homo sapiens) (P49841 whole entry, looked up, the tested form may be a part): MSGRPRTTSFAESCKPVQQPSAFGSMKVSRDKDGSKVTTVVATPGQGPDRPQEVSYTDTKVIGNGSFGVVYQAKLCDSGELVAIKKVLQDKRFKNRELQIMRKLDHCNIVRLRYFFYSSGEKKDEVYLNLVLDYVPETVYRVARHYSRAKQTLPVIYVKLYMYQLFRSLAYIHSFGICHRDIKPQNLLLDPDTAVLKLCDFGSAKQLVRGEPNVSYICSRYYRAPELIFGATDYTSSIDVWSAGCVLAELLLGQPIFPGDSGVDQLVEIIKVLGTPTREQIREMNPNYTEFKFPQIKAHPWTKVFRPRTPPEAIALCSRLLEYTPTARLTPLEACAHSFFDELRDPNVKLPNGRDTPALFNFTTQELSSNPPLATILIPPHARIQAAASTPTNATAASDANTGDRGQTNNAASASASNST

[10] = Metabolic stability in human liver microsomes assessed as intrinsic clearance; format: ADME, Microsome; details: read-out: CLH
How it was run: (§2)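 Microsomal incubations with human or rat liver microsomes. Intrinsic clearance given in µL/min/mg; values are the mean of n = 2.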

[11] = Metabolic stability in rat liver microsomes assessed as intrinsic clearance; format: ADME, Microsome; details: read-out: CLH; how it was run: as §2
[12] = Thermodynamic solubility of compound at pH 6.8; format: physicochemical; details: buffer, read-out: Therm_solubility
How it was run: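 Thermodynamic (intrinsic) solubility by shake-flask method in PBS buffer at pH 6.8. Reported in mg/mL from a single experiment.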

[13] = Apparent permeability from apical to basolateral side in dog MDCK-MDR1 cells; format: ADME, cell-based, Canis lupus familiaris
How it was run: (§3)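 MDCK cells transfected with human MDR1 gene. Apparent permeability coefficient (Papp, 10^-6 cm/s) measured across the cell layer in each direction, apical to basolateral and basolateral to apical. Mean values reported; efflux ratio taken as Papp B2A / Papp A2B.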

[14] = Apparent permeability from basolateral to apical side in dog MDCK-MDR1 cells; format: ADME, cell-based, Canis lupus familiaris; how it was run: as §3
[15] = Efflux ratio of apparent permeability from basolateral to apical side over apical to basolateral side in dog MDCK-MDR1 cells; format: ADME, cell-based, Canis lupus familiaris
How it was run: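 MDCK cells transfected with human MDR1 gene (Cyprotex assay); permeability coefficient (Papp) measured in both directions, apical to basolateral and basolateral to apical; efflux ratio taken as mean Papp B2A divided by mean Papp A2B.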

[16] = molecular target: T1, Dual specificity tyrosine-phosphorylation-regulated kinase 1A; assay: Binding affinity to DYRK1A (unknown origin) assessed as dissociation constant measured for 60 to 300 sec by SPR analysis
[17] = molecular target: T1, Dual specificity tyrosine-phosphorylation-regulated kinase 1A; assay: Inhibition of DYRK1A (unknown origin) at 1 uM by PanQinase assay relative to control
[18] = molecular target: Cyclin-dependent kinase 2 (Homo sapiens) (UniProt P24941); assay: Inhibition of CDK2 (unknown origin) at 1 uM by PanQinase assay relative to control

SMILES: Cc1cccc(N(C)c2nccc(-c3cnn4ncccc34)n2)c1
IC50 [1]: 76 nM | inhibition [2]: 65% | inhibition [3]: 0% | inhibition [4]: 19% | inhibition [5]: 59% | inhibition [6]: 59% | inhibition [7]: 6% | inhibition [8]: 12% | inhibition [9]: 4% | microsomal CLint [10]: 75 µL/min/mg | microsomal CLint [11]: 805 µL/min/mg | solubility thermodynamic [12]: 10 µg/mL (≈ 31.6 µM) | Papp A→B [13]: 20.9 ×10⁻⁶ cm/s | Papp B→A [14]: 20.1 ×10⁻⁶ cm/s | efflux ratio [15]: 0.96

SMILES: COc1cccc(N(C)c2nccc(-c3cnn4ncccc34)n2)c1
IC50 [1]: 97 nM

SMILES: N#Cc1ccc(Nc2nccc(-c3cnn4ncccc34)n2)cc1
IC50 [1]: 103 nM

SMILES: Cc1ccccc1Nc1nccc(-c2cnn3ncccc23)n1
IC50 [1]: 64 nM

SMILES: CN(c1ccccc1)c1nccc(-c2cnn3ncccc23)n1
inhibition [17]: 79% | inhibition [18]: 33% | IC50 [1]: 186 nM

Other lines, results leading:

IC50 [1]: 5 nM
SMILES: N#Cc1cccc(Nc2nccc(-c3cnn4ncccc34)n2)c1 [GW778894X]

IC50 [1]: 12 nM
SMILES: COc1cccc(Nc2nccc(-c3cnn4ncccc34)n2)c1 [PYRAZOLOPYRIDAZINE 1]

IC50 [1]: 137 nM
SMILES: COc1ccccc1Nc1nccc(-c2cnn3ncccc23)n1

IC50 [1]: 7 nM | Kd [16]: 8.9 nM
SMILES: Cc1cccc(Nc2nccc(-c3cnn4ncccc34)n2)c1

inhibition [17]: 97% | inhibition [18]: 98% | IC50 [1]: 38 nM
SMILES: c1ccc(Nc2nccc(-c3cnn4ncccc34)n2)cc1
